Assay [1] is filed under the species Rattus norvegicus. The experiment in a line: (§1) Neuroprotective activity in Sprague-Dawley rat DA neuron death PD model assessed as survival of Th immunopositive cells at 50 uM after 10 days by immunofluorescence assay. The format is functional. The method, boiled down:
(§2)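 Midbrain cultures in which DA neurons die spontaneously and selectively through a mechanism involving immature astrocytes and calcium dyshomeostasis. Compounds were present for 10 days in vitro, screened at 50 µM (100 µM for one analog) and retested at 10 µM. dbcAMP 1 mM served as reference. Surviving TH+ neurons were counted and expressed as % of corresponding untreated control cultures.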

The test system of assay [2] is Astrocyte. The assay can be described thus: Neuroprotective activity in Sprague-Dawley rat astrocytes assessed as [methyl-3H]thymidine incorporation at 10 to 50 uM after 8 days by liquid scintillation counting assay relative to control. The format is functional. The method, boiled down: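 Glial proliferation in midbrain cultures measured as [methyl-3H]-thymidine incorporation at 8 DIV, with test compound 10-50 µM. DbcAMP 1 mM as positive control. Expressed as % of control.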

Assay [3] is filed under the species Rattus norvegicus. The assay can be described thus: (§3) Neuroprotective activity in Sprague-Dawley rat DA neuron death PD model assessed as survival of Th immunopositive cells at 10 uM after 10 days by immunofluorescence assay relative to control. It is filed as functional. Put shortly: as §2
Assay [4] in a line: Neuroprotective activity in Sprague-Dawley rat DA neuron death PD model assessed as survival of Th immunopositive cells at 1 mM after 10 days by immunofluorescence assay relative to control. The format is functional. Conditions: 240 h, read-out: Survival. The method, boiled down:
as §2

For assay [5], the system named is Astrocyte. The experiment in a line: Neuroprotective activity in Sprague-Dawley rat astrocytes assessed as effect on vimentin positive cell density and morphology at 1 mM by fluorescence microscopic method. It is filed as functional, cell-based. Put shortly:
(§4)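 Midbrain cultures labelled for vimentin, a glial marker. Density and morphology of glial cells scored semi-quantitatively by fluorescence microscopy. Compounds tested at 10 and 50 µM, one at 100 µM; dbcAMP as reference.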

The species entered for assay [6] is Rattus norvegicus. The experiment in a line: Neuroprotective activity in Sprague-Dawley rat DA neuron death PD model assessed as increase in [2,5,6-3H]DA uptake at 1 mM after 10 days by liquid scintillation counting spectrometric analysis. The format is functional. The method, boiled down:
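Midbrain cultures in which DA neurons die spontaneously and selectively. Treated with test compound (10-50 µM) or dbcAMP (1 mM, reference) up to 10 DIV. Tritium-labeled DA uptake quantified as a marker of DA cell function and differentiation. Uptake rate per TH+ neuron also derived. *P < 0.05 vs control.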

Assay [7] is filed under the species Rattus norvegicus. The assay can be described thus: Antioxidant activity in Sprague-Dawley rat DA neuron assessed as reduction in ferrous iron-mediated neuron death at 10 uM. The format is functional. Put shortly:
(§5)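 Midbrain cultures with DA cell death driven by a Fenton-type reaction, ferrous iron reacting with molecular oxygen in the medium (chronic oxidative stress). Test compound 1-10 µM; desferrioxamine 10 µM as positive control. Readout is DA neuron (TH+) survival. P < 0.05 vs control cultures.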

Assay [8] can be described thus: as §3. The format is functional. Conditions: 240 h, read-out: Survival. The method, boiled down: as §2
Assay [9] relates to Astrocyte. The assay can be described thus: Neuroprotective activity in Sprague-Dawley rat astrocytes assessed as effect on vimentin positive cell density and morphology at 10 uM by fluorescence microscopic method. It is filed as functional, cell-based. Put shortly: as §4
Assay [10] relates to Astrocyte. The assay can be described thus: Neuroprotective activity in Sprague-Dawley rat astrocytes assessed as effect on vimentin positive cell density and morphology at 50 uM by fluorescence microscopic method. It is filed as functional, cell-based. The method, boiled down: as §4
The nature of assay [11]: Neuroprotective activity in Sprague-Dawley rat DA neuron death PD model assessed as survival of Th immunopositive cells at 100 uM after 10 days by immunofluorescence assay relative to control. The format is functional. Conditions: 240 h, read-out: Survival. Put shortly:
as §2

Assay [12] deals with Astrocyte. The assay can be described thus: Neuroprotective activity in Sprague-Dawley rat astrocytes assessed as effect on vimentin positive cell density and morphology at 100 uM by fluorescence microscopic method. It is filed as functional, cell-based. The method, boiled down: as §4
For assay [13], the species on record is Rattus norvegicus. The experiment in a line: Antioxidant activity in Sprague-Dawley rat DA neuron assessed as reduction in ferrous iron-mediated neuron death at 5 uM. It is filed as functional. Put shortly:
as §5

A short description of assay [14]: as §1. It is filed as functional. Conditions: 240 h, read-out: Survival. The method, boiled down:
as §2

Activity calls are given as the source filed them. The calls are words filed in the database; no cut-off is given here.

As for `Cc1nc2ccc(N)c(Cl)c2nc1-c1ccccc1`, the result in the assay listed under Rattus norvegicus [1] was Active.
On the same count and under the same terms, to `C#Cc1cnc2ccc(N)cc2n1` belongs “inactive”; to `COc1ccc(-c2nc3cc(N)ccc3nc2C)cc1OC`, “inactive”.
Turning to `C#CCNc1ccc2nc(C)c(-c3ccc(OC)cc3)nc2c1`, the outcome in the assay on Astrocyte [2] was inactive.
`Nc1ccc2ncc(-c3cnc4ccccc4c3)nc2c1`: in the assay filed under Rattus norvegicus [1], the outcome was Active.
With `C#CCNc1ccc2nc(C)c(-c3cc(OC)c(OC)c(OC)c3)nc2c1`, in the assay with Astrocyte [2], the result was inactive.
Consider `C#CCNc1ccc2nc(C)c(-c3ccccc3)nc2c1`, for which, in the assay filed under Rattus norvegicus [1], the outcome was Active.
Turning to `C#CCNc1ccc2nc(C)c(-c3ccc(Cl)cc3)nc2c1`, the result in the assay filed under Rattus norvegicus [1] and in the assay with Astrocyte [2] was inactive.
Regarding `Cc1nc2ccc(N)cc2nc1-c1ccc2ccccc2c1`, the outcome in the assay listed under Rattus norvegicus [1] was inactive.
Take `COc1ccc(C#Cc2cnc3ccc(N)cc3n2)cc1`: the result in the assay filed under Rattus norvegicus [1] was inactive.
Regarding `Cc1nc2ccc(N)c(Br)c2nc1-c1ccccc1`, in the assay listed under Rattus norvegicus [1], the outcome was Active. Moreover, the outcome in the assay filed under Rattus norvegicus [3] was inactive.
`Nc1ccc2ncc(-c3cccnc3)nc2c1`: in the assay listed under Rattus norvegicus [1], the outcome was Active.
The same measure, in the same setting: next, `C#CCNc1ccc2nc(C)c(-c3ccccc3)nc2c1Br`: “Active”.
Take `Cc1nc2ccc(N)cc2nc1C`: the outcome in the assay listed under Rattus norvegicus [1] was inactive.
The same measure, in the same setting: next, `Cc1nc2ccc(N)cc2nc1-c1ccc(-c2ccccc2)cc1`: “inactive”.
`CCCC(=O)Nc1ncnc2c1ncn2[C@@H]1O[C@@H]2COP(=O)(O)O[C@H]2[C@H]1OC(=O)CCC` [BUCLADESINE]: the viability at 1000 µM in assay [4] is 225%. Besides, the result in the assay on Astrocyte [5] and in the assay filed under Rattus norvegicus [6] was Active.
With `Nc1ccc2ncc(-c3cccc(O)c3)nc2c1`, the outcome in the assay filed under Rattus norvegicus [1] was Active. In addition, the result in the assay filed under Rattus norvegicus [3] was inactive.
Consider `C#CCNc1ccc2nc(C)c(-c3ccc(Cl)c(Cl)c3)nc2c1`, for which the outcome in the assay listed under Rattus norvegicus [1] and in the assay with Astrocyte [2] was inactive.
Take `Cc1nc2ccc(N)cc2nc1-c1ccc(Cl)cc1`: the outcome in the assay listed under Rattus norvegicus [1] was inactive.
On to `C#CCNc1ccc2nc(C)c(-c3ccc(C)cc3)nc2c1`, for which the result in the assay filed under Rattus norvegicus [1] and in the assay on Astrocyte [2] was inactive.
For `CC(=O)N(O)CCCCCNC(=O)CCC(=O)N(O)CCCCCNC(=O)CCC(=O)N(O)CCCCCN`, the result in the assay filed under Rattus norvegicus [7] was Active.
Take `C#CCNc1ccc2ncc(-c3ccccc3)nc2c1`: the outcome in the assay listed under Rattus norvegicus [1] and with Astrocyte [10] was Active. Also, in assay [8], the viability at 10 µM worked out at 212%. Also, in the assay with Astrocyte [9], the result was inactive.
As to `COc1ccc(-c2nc3cc(N)ccc3nc2-c2ccccc2)cc1`, the outcome in the assay listed under Rattus norvegicus [1] was inactive.
`COc1cc(-c2cnc3ccc(N)cc3n2)cc(OC)c1OC`: in the assay listed under Rattus norvegicus [1], the outcome was Active. Further, the result in the assay listed under Rattus norvegicus [3] was inactive.
For `C#CCNc1ccc2nc(C)c(-c3ccc(F)cc3)nc2c1`, the outcome in the assay listed under Rattus norvegicus [1] was Active.
For `C#CCNc1ccc2nc(C)c(-c3ccc4ccccc4c3)nc2c1`, the outcome in the assay filed under Rattus norvegicus [1] and with Astrocyte [2] was inactive.
In the case of `C#CCNc1ccc2ncc(-c3ccc(F)cc3)nc2c1`, the result in the assay listed under Rattus norvegicus [1] and with Astrocyte [10] was Active. Further, the result in the assay on Astrocyte [9] was inactive.
As for `Cc1ccc(-c2nc3cc(N)ccc3nc2C)cc1`, the outcome in the assay filed under Rattus norvegicus [1] was inactive.
Still for that read-out and setting: to `Cc1nc2ccc(N)cc2nc1-c1ccc(F)cc1` belongs “Active”.
Regarding `C#CC(C)(C)Nc1ccc2nc(C)c(-c3ccccc3)nc2c1`, the outcome in the assay listed under Rattus norvegicus [1] and with Astrocyte [2] was inactive.
`Nc1ccc2ncc(Cl)nc2c1`: the result in the assay filed under Rattus norvegicus [1] was Active.
For the compound `Cc1nc2ccc(N)cc2nc1-c1ccccc1`, the viability at 100 µM in [11] worked out at 199%. The result with Astrocyte [9] was inactive. Also, the result in the assay on Astrocyte [12] and in the assay listed under Rattus norvegicus [13] was Active.
As for `Nc1ccc2nc(-c3ccccc3)cnc2c1`, in assay [14], the viability at 50 µM came to 187%. Moreover, in [8], the viability at 10 µM was determined as 134%. Also, the outcome in the assay on Astrocyte [9] and with Astrocyte [10] was inactive.
`Nc1ccc2ncc(-c3ccc(F)cc3)nc2c1`: the outcome in the assay listed under Rattus norvegicus [1] was Active. Also, in assay [8], the viability at 10 µM turned out to be 144%. Moreover, the result in the assay with Astrocyte [9] and in the assay with Astrocyte [10] was inactive.
In the case of `Nc1ccc2ncc(-c3ccc4ccccc4c3)nc2c1`, the outcome in the assay filed under Rattus norvegicus [1] was Active.
`Cc1nc2cc(Br)c(N)c(Cl)c2nc1-c1ccccc1`: the result in the assay listed under Rattus norvegicus [1] was inactive.
On the same count and under the same terms, next, `Nc1ccc2ncc(-c3cccc4ccccc34)nc2c1`: “Active”; `COc1ccc(-c2nc3cc(N)ccc3nc2C)cc1`: “inactive”; `Cc1nc2ccc(N)cc2nc1-c1ccc(Cl)c(Cl)c1`: “Active”.

The record behind these values is ChEMBL document CHEMBL4431316, “New 6-Aminoquinoxaline Derivatives with Neuroprotective Effect on Dopaminergic Neurons in Cellular and Animal Parkinson Disease Models” (J Med Chem, 2016).
